What was measured:
Type in all cases: functional
[1] = tested on: Oesophagostomum columbianum; assay: Anthelmintic efficacy against Oseophagostomum columbianum (Oe. c) in sheep at dose of 0.25 mg/kg administered orally; conditions: route oral
Summary of the method: (§1)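 Lambs experimentally infected with mixed gastrointestinal nematodes (H. contortus, O. circumcincta, T. axei, T. colubriformis, C. oncophora, Oe. columbianum) were dosed orally, 1–3 sheep per dose. An untreated infected group of 6 was included, with worm burdens given as the geometric mean number of worms per lamb. Efficacy was scored against adult and, where listed, EL4 stages.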

[2] = tested on: Teladorsagia circumcincta; assay: Anthelmintic efficacy against adult Ostertagia circumcincta (O. c) in sheep at dose of 0.25 mg/kg administered orally; conditions: route oral; summary of the method: as §1
[3] = tested on: Oesophagostomum columbianum; assay: Anthelmintic efficacy against Oseophagostomum columbianum (Oe. c) in sheep at dose of 0.15 mg/kg administered orally; conditions: route oral; summary of the method: as §1
[4] = tested on: Haemonchus contortus; assay: Anthelmintic efficacy against adult Haemonchus contortus (H.c) in sheep at dose of 0.15 mg/kg administered orally; conditions: route oral; summary of the method: as §1
[5] = tested on: Trichostrongylus colubriformis; assay: Minimal dose necessary to eliminate > 83% of Trichostrongylus colubriformis infection in gerbils
[6] = tested on: Cooperia oncophora; assay: Anthelmintic efficacy against adult Cooperia oncopphora (C.o) in sheep at dose of 0.25 mg/kg administered orally; conditions: route oral; summary of the method: as §1
[7] = tested on: Trichostrongylus axei; assay: Anthelmintic efficacy against Trichostrongylus axei (T.a) in sheep at dose of 0.15 mg/kg administered orally; conditions: route oral; summary of the method: as §1
[8] = tested on: Trichostrongylus colubriformis; assay: Anthelmintic efficacy against Trichostrongylus colubriformis (T.c) in sheep at dose of 0.15 mg/kg administered orally; conditions: route oral; summary of the method: as §1
[9] = tested on: Trichostrongylus axei; assay: Anthelmintic efficacy against Trichostrongylus axei (T.a) in sheep at dose of 0.25 mg/kg administered orally; conditions: route oral; summary of the method: as §1
[10] = tested on: Teladorsagia circumcincta; assay: Anthelmintic efficacy against adult (EL4) Ostertagia circumcincta (O. c) in sheep at dose of 0.15 mg/kg administered orally; conditions: route oral; summary of the method: as §1
[11] = tested on: Teladorsagia circumcincta; assay: Anthelmintic efficacy against immature (EL4) Ostertagia circumcincta (O. c) in sheep at dose of 0.15 mg/kg administered orally; 20-59%
[12] = tested on: Trichostrongylus colubriformis; assay: Anthelmintic efficacy against Trichostrongylus colubriformis (T.c) in sheep at dose of 0.25 mg/kg administered orally; conditions: route oral; summary of the method: as §1
[13] = tested on: Cooperia oncophora; assay: Anthelmintic efficacy against adult Cooperia oncopphora (C.o) in sheep at dose of 0.15 mg/kg administered orally; conditions: route oral; summary of the method: as §1
[14] = tested on: Haemonchus contortus; assay: Anthelmintic efficacy against adult Haemonchus contortus (H.c) in sheep at dose of 0.25 mg/kg administered orally; conditions: route oral; summary of the method: as §1
[15] = tested on: Teladorsagia circumcincta; assay: Anthelmintic efficacy against immature (EL4) Ostertagia circumcincta (O. c) in sheep at dose of 0.1 mg/kg administered orally; 0-19
[16] = tested on: Haemonchus contortus; assay: Anthelmintic efficacy against immature (EL4) Haemonchus contortus (H.c) in sheep at dose of 0.1 mg/kg administered orally; conditions: route oral
Summary of the method: (§2)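 Lambs were experimentally infected with mixed gastrointestinal nematodes: Haemonchus contortus, Ostertagia circumcincta, Trichostrongylus axei, T. colubriformis, Cooperia oncophora and Oesophagostomum columbianum. Dosing was oral, in mg/kg, with 3 sheep per dose group. An untreated infected group of 6 sheep served as reference, with worm burdens given as the geometric mean per lamb. Immature (EL4) and adult worms were scored separately.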

[17] = tested on: Cooperia oncophora; assay: Anthelmintic efficacy against adult Cooperia oncopphora (C.o) in sheep at dose of 0.025 mg/kg administered orally; 0-19%; summary of the method: as §1
[18] = tested on: Teladorsagia circumcincta; assay: Anthelmintic efficacy against immature (EL4) Ostertagia circumcincta (O. c) in sheep at dose of 0.05 mg/kg administered orally; 0-19%
[19] = tested on: Trichostrongylus axei; assay: Anthelmintic efficacy against Trichostrongylus axei (T.a) in sheep at dose of 0.05 mg/kg administered orally; 60-89%; summary of the method: as §1
[20] = tested on: Cooperia oncophora; assay: Anthelmintic efficacy against immature (EL4) Cooperia oncopphora (C.o) in sheep at dose of 0.1 mg/kg administered orally; 20-59%
[21] = tested on: Trichostrongylus axei; assay: Anthelmintic efficacy against Trichostrongylus axei (T.a) in sheep at dose of 0.1 mg/kg administered orally; conditions: route oral; summary of the method: as §1
[22] = tested on: Haemonchus contortus; assay: Anthelmintic efficacy against immature (EL4) Haemonchus contortus (H.c) in sheep at dose of 0.025 mg/kg administered orally; 20-59%
[23] = tested on: Haemonchus contortus; assay: Anthelmintic efficacy against immature (EL4) Haemonchus contortus (H.c) in sheep at dose of 0.05 mg/kg administered orally; 60-89%
[24] = tested on: Cooperia oncophora; assay: Anthelmintic efficacy against adult Cooperia oncopphora (C.o) in sheep at dose of 0.05 mg/kg administered orally; 0-19%; summary of the method: as §1
[25] = tested on: Oesophagostomum columbianum; assay: Anthelmintic efficacy against Oseophagostomum columbianum (Oe. c) in sheep at dose of 0.025 mg/kg administered orally; 60-89%; summary of the method: as §1
[26] = tested on: Teladorsagia circumcincta; assay: Anthelmintic efficacy against adult Ostertagia circumcincta (O. c) in sheep at dose of 0.025 mg/kg administered orally; 60-89%; summary of the method: as §1
[27] = tested on: Haemonchus contortus; assay: Anthelmintic efficacy against adult Haemonchus contortus (H.c) in sheep at dose of 0.1 mg/kg administered orally; conditions: route oral; summary of the method: as §1
[28] = tested on: Oesophagostomum columbianum; assay: Anthelmintic efficacy against Oseophagostomum columbianum (Oe. c) in sheep at dose of 0.05 mg/kg administered orally; 60-89%; summary of the method: as §1
[29] = tested on: Cooperia oncophora; assay: Anthelmintic efficacy against immature (EL4) Cooperia oncopphora (C.o) in sheep at dose of 0.025 mg/kg administered orally; 20-59%
[30] = tested on: Haemonchus contortus; assay: Anthelmintic efficacy against adult Haemonchus contortus (H.c) in sheep at dose of 0.05 mg/kg administered orally; 60-89%; summary of the method: as §1
[31] = tested on: Trichostrongylus colubriformis; assay: Anthelmintic efficacy against Trichostrongylus colubriformis (T.c) in sheep at dose of 0.025 mg/kg administered orally; 0-19%; summary of the method: as §1
[32] = tested on: Teladorsagia circumcincta; assay: Anthelmintic efficacy against adult Ostertagia circumcincta (O. c) in sheep at dose of 0.1 mg/kg administered orally; conditions: route oral; summary of the method: as §1
[33] = tested on: Teladorsagia circumcincta; assay: Anthelmintic efficacy against adult Ostertagia circumcincta (O. c) in sheep at dose of 0.05 mg/kg administered orally; 60-89%; summary of the method: as §1
[34] = tested on: Cooperia oncophora; assay: Anthelmintic efficacy against adult Cooperia oncopphora (C.o) in sheep at dose of 0.1 mg/kg administered orally; 0-19%; summary of the method: as §1
[35] = tested on: Trichostrongylus colubriformis; assay: Anthelmintic efficacy against Trichostrongylus colubriformis (T.c) in sheep at dose of 0.1 mg/kg administered orally; conditions: route oral; summary of the method: as §2
[36] = tested on: Oesophagostomum columbianum; assay: Anthelmintic efficacy against Oseophagostomum columbianum (Oe. c) in sheep at dose of 0.1 mg/kg administered orally; conditions: route oral; summary of the method: as §1
[37] = tested on: Teladorsagia circumcincta; assay: Anthelmintic efficacy against immature (EL4) Ostertagia circumcincta (O. c) in sheep at dose of 0.025 mg/kg administered orally; 0-19%
[38] = tested on: Trichostrongylus colubriformis; assay: Anthelmintic efficacy against Trichostrongylus colubriformis (T.c) in sheep at dose of 0.05 mg/kg administered orally; 60-89%; summary of the method: as §1
[39] = tested on: Trichostrongylus axei; assay: Anthelmintic efficacy against Trichostrongylus axei (T.a) in sheep at dose of 0.025 mg/kg administered orally; 0-19%; summary of the method: as §1
[40] = tested on: Haemonchus contortus; assay: Anthelmintic efficacy against adult Haemonchus contortus (H.c) in sheep at dose of 0.025 mg/kg administered orally; 0-19%; summary of the method: as §1
[41] = tested on: Cooperia oncophora; assay: Anthelmintic efficacy against immature (EL4) Cooperia oncopphora (C.o) in sheep at dose of 0.05 mg/kg administered orally; 20-59%

## CC[C@H](C)[C@H]1O[C@]2(C=C[C@@H]1C)C[C@@H]1C[C@@H](C/C=C(\C)[C@@H](O[C@H]3C[C@@H](OC)[C@@H](O[C@H]4C[C@@H](OC)[C@@H](OC(C)=O)[C@H](C)O4)[C@H](C)O3)[C@@H](C)/C=C/C=C3\CO[C@@H]4[C@H](OC(C)=O)C(C)=C[C@@H](C(=O)O1)[C@]34O)O2
[1]
  Efficacy: >90%
[2]
  Efficacy: >90%
[3]
  Efficacy: >90%
[4]
  Efficacy: >90%
[5]
  Dose: 0.25 mg/kg
[6]
  Efficacy: >90%
[7]
  Efficacy: >90%
[8]
  Efficacy: >90%
[9]
  Efficacy: >90%
[10]
  Efficacy: >90%
[11]
  Efficacy: 20%
[12]
  Efficacy: >90%
[13]
  Efficacy: >90%
[14]
  Efficacy: >90%

## CC[C@H](C)[C@H]1O[C@]2(CC(O)[C@@H]1C)C[C@@H]1C[C@@H](C/C=C(\C)[C@@H](OC3CC(OC)C(OC4CC(OC)C(O)C(C)O4)C(C)O3)[C@@H](C)/C=C/C=C3\CO[C@@H]4[C@H](OC)C(C)=C[C@@H](C(=O)O1)[C@]34O)O2 (some centres not stated) [AVERMECTIN A2]
[15]
  Efficacy: 0%
[16]
  Efficacy: >90%
[17]
  Efficacy: 0%
[18]
  Efficacy: 0%
[19]
  Efficacy: 60%
[20]
  Efficacy: 20%
[21]
  Efficacy: >90%
[22]
  Efficacy: 20%
[23]
  Efficacy: 60%
[24]
  Efficacy: 0%
[25]
  Efficacy: 60%
[26]
  Efficacy: 60%
[27]
  Efficacy: >90%
[28]
  Efficacy: 60%
[5]
  Dose: 0.05 mg/kg
[29]
  Efficacy: 20%
[30]
  Efficacy: 60%
[31]
  Efficacy: 0%
[32]
  Efficacy: >90%
[33]
  Efficacy: 60%
[34]
  Efficacy: 0%
[35]
  Efficacy: >90%
[36]
  Efficacy: >90%
[37]
  Efficacy: 0%
[38]
  Efficacy: 60%
[39]
  Efficacy: 0%
[40]
  Efficacy: 0%
[41]
  Efficacy: 20%
